Results from different studies.
Compare with care: the assays were run in different laboratories.
Target: Serine/threonine-protein kinase 17B (STK17B, Homo sapiens, UniProt O94768)
One construct used (O94768 1-372): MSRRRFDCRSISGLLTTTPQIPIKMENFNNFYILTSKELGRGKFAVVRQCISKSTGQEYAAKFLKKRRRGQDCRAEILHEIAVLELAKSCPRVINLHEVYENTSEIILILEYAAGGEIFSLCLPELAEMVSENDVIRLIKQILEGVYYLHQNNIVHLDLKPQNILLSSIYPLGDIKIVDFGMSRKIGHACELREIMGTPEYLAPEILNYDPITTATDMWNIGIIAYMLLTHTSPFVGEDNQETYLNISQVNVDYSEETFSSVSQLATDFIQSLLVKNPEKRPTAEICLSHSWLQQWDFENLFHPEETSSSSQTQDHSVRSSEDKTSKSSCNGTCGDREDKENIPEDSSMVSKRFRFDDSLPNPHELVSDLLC

| SMILES | test | conditions | remaining binding [%] |
| --- | --- | --- | --- |
| COc1ncc2cc3ccccc3nc2c1C#N | cell-free assay, competition with immobilised ligand | 5 µM | 100 |
| C=CC(=O)N1CCC(C(=O)NCC(=O)N2CCN(c3nc(-c4cnc(N)nc4C(F)F)nc(N4CCOCC4)n3)CC2)CC1 | binding, competition with immobilised ligand | 1 µM | 97 |
| O=C(Nc1c[nH]nc1C(=O)NC1CCNCC1)c1cc(F)cc(F)c1 | binding, competition with immobilised ligand | 1 µM | 100 |
| Cc1c(C(=O)O)cc(-c2ccc(C3CCNCC3)cc2)c2ccc(-c3ccc(C(F)(F)F)cc3)cc12 | cell-free assay, competition with immobilised ligand | 1 µM | 100 |
| COc1cnc(Nc2cccc(S(N)(=O)=O)c2)nc1N1CCN(c2ccccc2)C(=O)C1 | binding, competition with immobilised ligand | 1 µM | 89 |
| N[C@@H]1CCN(c2nccc(-c3cnn4ncccc34)n2)C1 | binding | 1 µM | 100 |
| CNC(=O)Nc1ccc2c(c1)[C@@]1(CC2)OC(=O)N(CC(=O)N(Cc2ccc(F)cc2)[C@@H](C)C(F)(F)F)C1=O | cell-free assay, competition with immobilised ligand | 1 µM | 77 |
| C[C@@H]1CCN(c2nccc(-c3cnn4ncccc34)n2)C1 | binding | 1 µM | 100 |
| CS(=O)(=O)c1cc(C2(NC(=O)c3cncc4c3cnn4-c3ccc(F)cc3)CC2)ccn1 | cell-free assay, competition with immobilised ligand | 1 µM | 83 |
| CN(C)c1nccc(-c2cnc3ncccn23)n1 | binding | 1 µM | 100 |
| C[C@@H]1CN(c2cc(-c3n[nH]c4ccc(OC5(C)CC5)cc34)ncn2)C[C@H](C)O1 | cell-free assay, competition with immobilised ligand | 0.1 µM | 96 |
| CN(C)c1nccc(-c2cnn3ncccc23)n1 | binding | 1 µM | 100 |
| Cc1noc([C@H]2C[C@@H](c3ccc(C(F)(F)F)cc3)CN(C(=O)N3CCS(=O)(=O)C3)C2)n1 | cell-free assay, competition with immobilised ligand | 1 µM | 100 |
| O=C(c1ccc(Nc2ncc(Cl)c(-c3cc4ccccc4s3)n2)cc1)N1CCC(N2CCCC2)CC1 | binding, competition with immobilised ligand | 1 µM | 0 |
| COc1ccnn2ncc(-c3ccnc(N(C)C)n3)c12 | binding | 1 µM | 100 |
| O=C(NCCCN1CCOCC1)c1ccc(Nc2nccc(-c3cc4ccccc4s3)n2)cc1 | binding, competition with immobilised ligand | 1 µM | 0 |
| CNC(=O)[C@@H]1CC[C@@H](n2c(-c3ccc4cnccc4c3)nc3ccc(C(=O)NCc4cccc(C(N)=O)c4)cc32)C1 | binding, competition with immobilised ligand | 1 µM | 99 |
| Nc1ncc2c(n1)-c1c([nH]c3ccc(C#CC4CC4)cc13)CCCC2 | binding, competition with immobilised ligand | 1 µM | 96 |
| CC(C)CC(=O)N1CCc2nc(-c3ccc(Br)cc3)nc(N(C)Cc3ccccc3)c2C1 | cell-free assay, competition with immobilised ligand | 0.1 µM | 91 |
| CCN1CCN(Cc2ccc(C(=O)Nc3ccc(C)c(Oc4ccc5c(c4)CC(=O)N5)c3)cc2C(F)(F)F)CC1 | binding, competition with immobilised ligand | 1 µM | 100 |
| O=C(NCCCN1CCOCC1)c1ccc(Nc2ncc(Cl)c(-c3ccc(Cl)s3)n2)cc1 | binding, competition with immobilised ligand | 1 µM | 0.45 |
| CN(c1nccc(-c2cnn3ncccc23)n1)C1CC1 | binding | 1 µM | 100 |
